Shown are actives, neighbours in structure and some others; about 3.6% of the full set was active somewhere.
PfHsp90 set2 = growth inhibition of yeast expressing Plasmodium Hsp90 | actives 0.32% (n = 310,000) | inhibition, % at 9.4 µM | S. cerevisiae expressing PfHsp90, BacTiter-Glo ATP, 48 h; yeast lacking PDR1 and PDR3 efflux regulators;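 active = every replicate shows inhibition above about 80%, whatever the replicate mean, limit read from the data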;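 also: 0% = DMSO neutral controls and 100% = 20 µM radicicol positive controls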
T cruzi repl = blocks replication of Trypanosoma cruzi | T. cruzi beta-gal in NIH3T3, luminescence, 90 h | inhibition, % (no concentration beside the values) | actives 1.4% (n = 300,000);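 active = mean inhibition across valid replicates above about 55%, limit read from the data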;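 also: signal also drops with host cell toxicity which is not excluded here; 0% = plate median of DMSO wells and 100% = zero luminescence signal; higher percent means less beta-gal luminescence so fewer parasites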
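assay system = mouse NIH/3T3 fibroblasts infected with β-gal-expressing T. cruzi Tulahuen C4 | input = 5,000 NIH/3T3 host cells per well | buffer or medium = DMEM plus 2% FBS | timing = 3 h host attachment, then at least 90 h co-culture | measured by = GalScreen luminescence, 60 min | evaluation = luminescence reflecting intracellular parasite burden, expressed as percent inhibition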
CSC inhib = cancer stem cell inhibition | cancer stem cell-like cells viability, luminescence | inhibition, % at 7.5 µM | actives 1.1% (n = 300,000); in the data active = inhibition above about 75%; tested in HMLE shEcad cells
HIF act = HIF pathway transcriptional activation; U2OS HRE-luciferase reporter, luminescence; normalized: DMSO 0%, desferrioxamine 100%; actives 0.32% (n = 300,000); activation, % at 7.5 µM (by protocol);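 active = mean activation of at least 10% of the iron chelator positive control signal, with at least half of replicates also reaching 10%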
SKKanGAS inh = SKKanGAS growth inhibition; S. pyogenes SKKanGAS, kanamycin growth, BacTiter-Glo, 6 h; inhibition, % at 7.5 µM; actives 1.3% (n = 300,000); AID 1662;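 active = mean replicate score, as percent of positive control median, at least 50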;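 also: strain carries kanamycin resistance gene driven by streptokinase promoter and grows in 40 µg/ml kanamycin; loss of luminescence reflects streptokinase promoter inhibition or plain growth inhibition; 0% = median of DMSO wells and 100% = positive control at its reference dose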
Beta apoptosis = blocks beta cell apoptosis | INS-1E cytokine-induced death, ATP luminescence, 48 h; percent of positive-control rescue, neutral wells zero | protection from apoptosis, % (concentration not given with the values) | actives 0.8% (n = 300,000) | AID 435005;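 active = Every replicate reaches about 75%, or at least half do and their mean reaches it too, limit read from the data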;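 also: 0% = cytokine-treated negative control wells and 100% = positive control rescue; higher means more ATP so stronger rescue from cytokine killing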
* hit, by the source's call.

Screening Cc1ccc(NC(=O)c2ncn(CCCNCc3ccccn3)n2)cc1C returned PfHsp90 set2 -4.5.
`Cc1nn(-c2ccccc2)c2c1C(c1ccc([N+](=O)[O-])cc1)N1C(=N2)C(=O)Nc2ccccc21` (stereo not drawn) gave PfHsp90 set2 15.9, T cruzi repl 25.9, CSC inhib 8.3, HIF act -0.5, SKKanGAS inh 30.4 and Beta apoptosis 20.0.
Screening COc1ccccc1C1c2ccc3ccccc3c2Oc2ncn(CCN(C)C)c(=N)c21 (stereo not drawn) returned PfHsp90 set2 18.0, T cruzi repl 18.0, CSC inhib 84.7*, HIF act 1.8, SKKanGAS inh 4.5 and Beta apoptosis 44.7.
C/C(=N\Nc1nc(N2CCCCC2)nc(N2CCOCC2)n1)c1ccccc1O was read as PfHsp90 set2 -4.3, T cruzi repl 55.1*, CSC inhib 59.4, HIF act -0.2 and SKKanGAS inh 17.1.
For O=S(=O)(NC(=NCc1ccccc1)c1ccccc1)c1ccccc1 the results were PfHsp90 set2 -26.8, T cruzi repl -9.9, CSC inhib 0.5, HIF act 1.9, SKKanGAS inh -9.8 and Beta apoptosis -0.4.
`COc1ccc(O)c(-c2cc(-c3ccc(F)cc3)n[nH]2)c1` gave PfHsp90 set2 -15.9, T cruzi repl 0.6, CSC inhib 51.3, HIF act 2.7, SKKanGAS inh -4.4 and Beta apoptosis 6.3.
Screening CCOC(=O)c1cnc2ccc(OCC)cc2c1N1CCN(c2ccccc2)CC1 returned PfHsp90 set2 -106.1, T cruzi repl 53.4, CSC inhib 51.9, HIF act -0.2, SKKanGAS inh 32.2 and Beta apoptosis 104.8*.
O=C(NC(c1cccnc1)C(F)(F)F)c1cc(COc2ccc3c(c2)CCCC3)on1 (stereo not drawn) was read as PfHsp90 set2 6.1, T cruzi repl 14.3, CSC inhib 27.2, HIF act 4.1, SKKanGAS inh 10.3 and Beta apoptosis 106.6*.
CCCCCCSc1cccc(-c2nc3cc(C)ccn3c2NC2CCCCC2)c1 was read as PfHsp90 set2 9.5, T cruzi repl 31.0, CSC inhib 83.3*, HIF act -3.5, SKKanGAS inh 40.0 and Beta apoptosis 12.9.
Screening Cc1ccc(CSc2ncnc3c2cnn3Cc2ccccc2)cc1 returned PfHsp90 set2 6.0, T cruzi repl -6.1, CSC inhib 11.6, HIF act -0.1, SKKanGAS inh 64.8* and Beta apoptosis -1.3.
For Cc1ccc(NC(=O)N(Cc2ccco2)Cc2cc3cc(C)cc(C)c3nc2Cl)cc1 the results were T cruzi repl 55.8*, HIF act 0.4 and SKKanGAS inh 8.2.
`COc1cccc(C(=O)N/N=C(/c2ccccc2)c2ccccn2)c1` gave PfHsp90 set2 6.7, T cruzi repl 54.7*, CSC inhib 20.3, HIF act 11.1*, SKKanGAS inh 55.7* and Beta apoptosis 100.9*.
Cc1cccc(NC(=O)CSCC(=O)N2CCN(Cc3ccc4c(c3)OCO4)CC2)c1 was read as PfHsp90 set2 -3.3, T cruzi repl -8.4, CSC inhib -1.1, HIF act 0.0, SKKanGAS inh -9.2 and Beta apoptosis -7.1.
Cn1cnnc1SCC(=O)NC1CCCN(Cc2ccc(Cl)cc2)C1 (stereo not drawn) was read as PfHsp90 set2 -3.2, T cruzi repl 25.3, CSC inhib -1.3, HIF act 0.0, SKKanGAS inh -2.2 and Beta apoptosis -4.7.
COc1ccc(C(CNC(=O)c2ccc(-c3cccc(C(F)(F)F)c3)o2)N2CCOCC2)cc1 (stereo not drawn) was read as PfHsp90 set2 4.4, T cruzi repl 18.0, CSC inhib -0.8, HIF act 0.3, SKKanGAS inh 1.5 and Beta apoptosis 3.7.
Cc1cccc(C)c1NS(=O)(=O)c1cc2c3c(c1)CCN3C(=O)CC2 was read as PfHsp90 set2 -4.1, T cruzi repl 1.0, CSC inhib -2.3, HIF act -1.2, SKKanGAS inh 0.9 and Beta apoptosis -1.3.
For CNC1(C)[C@H]2CC[C@H](C2)C1(C)C (stereo partly drawn) the results were PfHsp90 set2 -5.0.
Screening CC(C)C(=O)Nc1ccc(C(=O)N/N=C/c2cc(Br)cc(Br)c2O)cc1 returned PfHsp90 set2 5.6, T cruzi repl 10.9, CSC inhib 83.5*, HIF act -0.2, SKKanGAS inh 67.9* and Beta apoptosis 79.0*.
`O=C(Nc1cc(Cl)ccc1O)c1cc2n(n1)C(C(F)(F)F)CC(c1ccc3c(c1)OCO3)N2` (stereo not drawn) gave PfHsp90 set2 -50.0, T cruzi repl 1.9, CSC inhib 29.6, HIF act -0.6, SKKanGAS inh 100.5* and Beta apoptosis 8.0.
Screening Cc1cc(C)cc(C(=O)NC(=S)Nc2ccc3c(c2)OCCO3)c1 returned PfHsp90 set2 9.0, T cruzi repl -6.7, CSC inhib 7.2, HIF act 3.3, SKKanGAS inh -5.1 and Beta apoptosis -1.8.
CC(C)[C@H](NC(=O)c1ccccc1Cl)C(=O)Nc1nc(-c2ccccn2)cs1 was read as PfHsp90 set2 -3.0, T cruzi repl 65.9*, CSC inhib 17.4, HIF act 20.0*, SKKanGAS inh 79.0* and Beta apoptosis 31.6.
`Cc1nnc(N=c2ssnc2Cl)o1` gave PfHsp90 set2 143.0*, CSC inhib 41.8 and Beta apoptosis inconclusive.
C=C1[C@H](C)CN[C@H]1CCO was read as PfHsp90 set2 -0.2.
Screening Cc1ccc(C(=O)N/N=C\c2ccc([N+](=O)[O-])s2)cn1 returned PfHsp90 set2 -16.9, T cruzi repl inconclusive, CSC inhib 16.6, HIF act -1.8, SKKanGAS inh 4.5 and Beta apoptosis 6.0.
`N#Cc1ccc(C(=O)N2CCC3CC2c2cc(-c4ccc(F)cc4)ccc23)cc1` (stereo not drawn) gave PfHsp90 set2 -21.3.
Screening CN(C(=O)c1ccccc1)C1c2c(ccc3ccccc23)OCC1CO (stereo not drawn) returned PfHsp90 set2 15.1, T cruzi repl 12.0, CSC inhib -2.9, HIF act -1.6, SKKanGAS inh 1.3 and Beta apoptosis -3.2.

High-throughput results as filed in PubChem BioAssay.
